From ChEMBL document CHEMBL5149984, “Discovery of HN37 as a Potent and Chemically Stable Antiepileptic Drug Candidate” (J Med Chem, 2021)
pIC50: −log10 of the molar value.

Tests used:
[1] = Neurotoxicity in Kunming mouse assessed as motor impairment rate at 250 mg/kg, po after 1 hr by rotarod test; type: toxicity, organism-based; details: in vivo
Outline: (§1)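 Male KM mice dosed intragastrically with compound freshly suspended in 0.5% CMC-Na. Rotarod performance scored 1 h after dosing as the fraction of animals showing motor impairment. Fisher's exact test versus vehicle; TD50 from nonlinear dose−response fit.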

[2] = biological target: Potassium voltage-gated channel subfamily KQT member 5 (Homo sapiens) (UniProt Q9NR82); experiment: Agonist activity at human KCNQ5 channel expressed in CHO cells assessed as shift of half voltage of maximal activation at 10 uM by patch clamp method; type: cell-based; details: filed as agonist
Potassium voltage-gated channel subfamily KQT member 5 (Homo sapiens), sequence (Q9NR82 whole entry, the tested form may be a part): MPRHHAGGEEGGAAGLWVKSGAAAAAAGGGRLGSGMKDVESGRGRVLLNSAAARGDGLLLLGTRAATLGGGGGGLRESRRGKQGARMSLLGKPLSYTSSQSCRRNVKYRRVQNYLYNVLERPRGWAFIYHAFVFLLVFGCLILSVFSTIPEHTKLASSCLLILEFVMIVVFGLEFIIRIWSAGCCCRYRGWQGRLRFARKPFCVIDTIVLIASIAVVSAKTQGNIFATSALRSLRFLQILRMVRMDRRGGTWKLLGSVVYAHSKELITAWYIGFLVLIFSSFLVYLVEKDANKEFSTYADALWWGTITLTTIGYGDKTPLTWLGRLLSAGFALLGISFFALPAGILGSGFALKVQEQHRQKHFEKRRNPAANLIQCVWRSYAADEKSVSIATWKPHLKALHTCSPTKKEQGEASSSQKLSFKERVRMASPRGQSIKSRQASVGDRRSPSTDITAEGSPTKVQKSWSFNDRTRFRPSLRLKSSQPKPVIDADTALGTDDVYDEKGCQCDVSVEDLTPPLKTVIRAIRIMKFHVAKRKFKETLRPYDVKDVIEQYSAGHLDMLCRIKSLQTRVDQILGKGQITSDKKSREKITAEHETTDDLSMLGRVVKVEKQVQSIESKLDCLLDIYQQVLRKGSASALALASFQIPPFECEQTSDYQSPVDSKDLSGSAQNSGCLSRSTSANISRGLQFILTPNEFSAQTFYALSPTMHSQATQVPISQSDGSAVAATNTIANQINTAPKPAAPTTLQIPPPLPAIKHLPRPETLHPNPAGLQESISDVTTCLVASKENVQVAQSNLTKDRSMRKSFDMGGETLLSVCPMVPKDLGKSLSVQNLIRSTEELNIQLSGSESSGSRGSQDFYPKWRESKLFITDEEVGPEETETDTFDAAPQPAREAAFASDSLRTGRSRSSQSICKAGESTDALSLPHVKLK
Outline: (§2)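 Whole-cell patch clamp at room temperature on CHO cells (DMEM/F12, 10% FBS) transiently co-transfected with EGFP and hKCNQ1, rKCNQ2, rKCNQ3 A278T, hKCNQ4 or hKCNQ5; KCNQ2/3 at 1:1 cDNA ratio. Pipette solution 145 mM KCl, 5 mM MgATP, pH 7.3; bath 140 mM NaCl, 5 mM KCl, pH 7.4, under perfusion. V1/2 from Boltzmann fits; I/I0 is current amplitude with versus without compound; n = 4−6.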

CHO [3] = experiment: Agonist activity at rat KCNQ3 A278T mutant expressed in CHO cells assessed as amplitude change of outward current at 10 uM by patch clamp method; type: cell-based; details: filed as agonist; outline: as §2
[4] = Neurotoxicity in Kunming mouse assessed as motor impairment rate at 300 mg/kg, po after 1 hr by rotarod test; type: toxicity, organism-based; details: in vivo; outline: as §1
CHO [5] = experiment: Agonist activity at rat KCNQ3 A278T mutant expressed in CHO cells assessed as shift of half voltage of maximal activation at 10 uM by patch clamp method; type: cell-based; details: filed as agonist; outline: as §2
[6] = biological target: Potassium voltage-gated channel subfamily KQT member 2/member 3 (Rattus norvegicus) (UniProt O88943+O88944); experiment: Agonist activity at rat KCNQ2/3 channel expressed in CHO cells assessed as amplitude change of outward current at 0.1 uM by patch clamp method; type: cell-based; details: filed as agonist; outline: as §2
[7] = Half life in Kunming mouse plasma at 5 mg/kg, po measured upto 24 hrs by LC-MS/MS method; type: ADME, organism-based
Outline: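 Male KM mice (18−24 g) fasted 12 h before and 2 h after dosing, given 5 mg/kg orally in 5% DMSO/5% Tween 80/90% normal saline (n = 3 per time point). Aortic blood taken at 0.25–24 h and whole brain collected. Acetonitrile extraction with internal standard, then LC−MS/MS. Bioavailability calculated against the 2 mg/kg i.v. arm.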

Cytochrome P450 2D6 = Cytochrome P450 2D6 (Homo sapiens, UniProt P10635); experiment: Time dependent inhibition of human liver microsome CYP2D6 preincubated for 0.5 hrs in presence or absence of NADPH followed by substrate addition by LC-MS/MS method; type: ADME, microsomes
Cytochrome P450 2D6, sequence (P10635 whole entry): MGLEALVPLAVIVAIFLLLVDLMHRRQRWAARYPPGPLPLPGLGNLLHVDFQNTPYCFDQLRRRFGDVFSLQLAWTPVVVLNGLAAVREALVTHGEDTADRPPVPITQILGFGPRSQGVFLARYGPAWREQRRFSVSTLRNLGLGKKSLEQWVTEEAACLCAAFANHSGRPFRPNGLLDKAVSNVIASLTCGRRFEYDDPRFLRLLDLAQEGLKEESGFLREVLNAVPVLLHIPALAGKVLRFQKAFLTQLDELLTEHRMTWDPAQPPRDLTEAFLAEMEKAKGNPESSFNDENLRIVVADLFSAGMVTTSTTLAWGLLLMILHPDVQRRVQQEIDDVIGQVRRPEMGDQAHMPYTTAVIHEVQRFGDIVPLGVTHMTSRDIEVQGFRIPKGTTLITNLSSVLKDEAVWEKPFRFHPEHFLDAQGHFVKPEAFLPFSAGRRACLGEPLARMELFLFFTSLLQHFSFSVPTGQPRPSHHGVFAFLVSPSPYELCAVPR
Outline: (§3)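 Human liver microsomes preincubated 0.5 h with 0.10–50 μM test compound, with or without NADPH, then CYP-specific probe substrate added and incubation continued. Metabolite measured by LC-MS/MS; % activity remaining relative to no-compound control; IC50 fitted by Probit model. For CYP3A4, midazolam 1′-hydroxylation and testosterone 6β-hydroxylation were read separately.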

[8] = Metabolic stability in dog liver microsomes assessed as half life; type: ADME, Canis lupus familiaris, Microsome
[9] = Half life in Sprague-Dawley rat at 2 mg/kg, po measured upto 24 hrs by LC-MS/MS method; type: ADME, organism-based; details: in vivo
Outline: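 Male SD rats (180−220 g) given single oral doses of 2, 6 and 20 mg/kg; handled as in the mouse PK study (fasted 12 h before and 2 h after dosing, 5% DMSO/5% Tween 80/90% saline formulation). In a separate 6 mg/kg p.o. set, blood and brain were sampled together. Plasma and brain levels by LC−MS/MS.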

[10] = Cmax in Kunming mouse brain at 5 mg/kg, po measured upto 24 hrs by LC-MS/MS method; type: ADME, organism-based; parameters: dose 5 mg/kg, time < 24 hrs, route po
Outline: (§4)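 KM male mice (18−24 g), fasted 12 h before and 2 h after dosing. HN37 given orally at 5 mg/kg in 5% DMSO/5% Tween 80/90% saline, or iv at 2 mg/kg after dilution in saline with 1% Tween 80; n = 3 per time point. Blood sampled 0.25–24 h (from 0.083 h after iv); whole brain taken after oral dosing. Plasma and brain extracted with acetonitrile, quantified by LC−MS/MS; AUC0−t by trapezoidal method.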

[11] = biological target: Potassium voltage-gated channel subfamily KQT member 2 (Rattus norvegicus) (UniProt O88943); experiment: Agonist activity at rat KCNQ2 channel expressed in CHO cells assessed as amplitude change of outward current at 0.1 uM by patch clamp method; type: cell-based; details: filed as agonist; outline: as §2
Potassium voltage-gated channel subfamily KQT member 2 (Rattus norvegicus), sequence (O88943 whole entry): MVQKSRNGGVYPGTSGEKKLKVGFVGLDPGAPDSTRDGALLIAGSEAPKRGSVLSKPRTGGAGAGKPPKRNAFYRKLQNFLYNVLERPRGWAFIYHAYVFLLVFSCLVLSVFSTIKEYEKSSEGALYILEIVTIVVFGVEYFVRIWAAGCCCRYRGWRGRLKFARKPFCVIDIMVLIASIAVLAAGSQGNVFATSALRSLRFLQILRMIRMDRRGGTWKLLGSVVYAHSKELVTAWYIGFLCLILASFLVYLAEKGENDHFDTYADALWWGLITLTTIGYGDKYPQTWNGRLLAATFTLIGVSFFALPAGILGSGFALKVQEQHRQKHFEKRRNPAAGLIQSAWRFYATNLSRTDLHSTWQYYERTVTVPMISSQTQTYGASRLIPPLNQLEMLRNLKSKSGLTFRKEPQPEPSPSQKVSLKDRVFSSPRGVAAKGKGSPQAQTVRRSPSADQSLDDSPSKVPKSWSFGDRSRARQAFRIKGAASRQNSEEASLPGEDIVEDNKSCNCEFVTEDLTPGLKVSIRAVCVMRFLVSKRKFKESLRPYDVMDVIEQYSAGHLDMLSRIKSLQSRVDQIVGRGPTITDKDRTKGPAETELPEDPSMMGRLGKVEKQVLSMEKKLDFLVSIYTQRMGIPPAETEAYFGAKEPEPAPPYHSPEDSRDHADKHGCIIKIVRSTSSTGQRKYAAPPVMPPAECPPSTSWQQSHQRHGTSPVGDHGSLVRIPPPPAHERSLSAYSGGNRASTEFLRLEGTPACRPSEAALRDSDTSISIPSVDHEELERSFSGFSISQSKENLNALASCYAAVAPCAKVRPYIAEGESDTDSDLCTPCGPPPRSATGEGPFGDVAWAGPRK

[12] = Tmax in Sprague-Dawley rat at 2 mg/kg, po measured upto 24 hrs by LC-MS/MS method; type: ADME, organism-based; details: in vivo
Outline: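 Male SD rats (180–220 g) dosed orally at 2, 6 and 20 mg/kg, handled like the mice: fasting, 5% DMSO/5% Tween 80/saline vehicle, acetonitrile extraction, LC-MS/MS of plasma. In a separate set at 6 mg/kg p.o., blood and brain were sampled together.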

[13] = Neurotoxicity in Kunming mouse assessed as motor impairment rate at 200 mg/kg, po after 1 hr by rotarod test; type: toxicity, organism-based; details: in vivo; outline: as §1
[14] = Metabolic stability in dog liver microsomes assessed as intrinsic clearance; type: ADME, Canis lupus familiaris, Microsome; details: read-out: CLH
Rattus norvegicus = organism: Rattus norvegicus; experiment: Potency index, ratio of Topiramate ED50 to test compound ED50 for anticonvulsant activity in MES induced rat model of seizure after 1 hr; type: functional
Cytochrome P450 2B6 = Cytochrome P450 2B6 (Homo sapiens, UniProt P20813); experiment: Time dependent inhibition of human liver microsome CYP2B6 preincubated for 0.5 hrs in presence of NADPH followed by substrate addition by LC-MS/MS method; type: ADME, microsomes; outline: as §3
Cytochrome P450 2B6, sequence (P20813 whole entry): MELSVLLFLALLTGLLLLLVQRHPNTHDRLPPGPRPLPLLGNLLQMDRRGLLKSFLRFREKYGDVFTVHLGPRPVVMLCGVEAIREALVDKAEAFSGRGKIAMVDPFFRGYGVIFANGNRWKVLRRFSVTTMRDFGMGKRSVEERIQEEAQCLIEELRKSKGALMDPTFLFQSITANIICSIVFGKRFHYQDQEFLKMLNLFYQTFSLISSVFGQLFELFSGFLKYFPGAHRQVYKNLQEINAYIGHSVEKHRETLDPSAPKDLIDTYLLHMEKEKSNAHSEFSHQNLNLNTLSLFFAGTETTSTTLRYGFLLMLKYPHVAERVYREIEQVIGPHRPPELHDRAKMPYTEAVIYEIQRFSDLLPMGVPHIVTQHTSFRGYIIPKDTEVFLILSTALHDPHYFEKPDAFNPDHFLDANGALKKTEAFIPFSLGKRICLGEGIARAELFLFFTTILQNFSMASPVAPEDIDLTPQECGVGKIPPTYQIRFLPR

[15] = Ratio of drug concentration in Kunming mouse brain to plasma by rotarod test
Cytochrome P450 2C9 = Cytochrome P450 2C9 (Homo sapiens, UniProt P11712); experiment: Time dependent inhibition of human liver microsome CYP2C9 preincubated for 0.5 hrs in presence or absence of NADPH followed by substrate addition by LC-MS/MS method; type: ADME, microsomes; outline: as §3
Cytochrome P450 2C9, sequence (P11712 whole entry): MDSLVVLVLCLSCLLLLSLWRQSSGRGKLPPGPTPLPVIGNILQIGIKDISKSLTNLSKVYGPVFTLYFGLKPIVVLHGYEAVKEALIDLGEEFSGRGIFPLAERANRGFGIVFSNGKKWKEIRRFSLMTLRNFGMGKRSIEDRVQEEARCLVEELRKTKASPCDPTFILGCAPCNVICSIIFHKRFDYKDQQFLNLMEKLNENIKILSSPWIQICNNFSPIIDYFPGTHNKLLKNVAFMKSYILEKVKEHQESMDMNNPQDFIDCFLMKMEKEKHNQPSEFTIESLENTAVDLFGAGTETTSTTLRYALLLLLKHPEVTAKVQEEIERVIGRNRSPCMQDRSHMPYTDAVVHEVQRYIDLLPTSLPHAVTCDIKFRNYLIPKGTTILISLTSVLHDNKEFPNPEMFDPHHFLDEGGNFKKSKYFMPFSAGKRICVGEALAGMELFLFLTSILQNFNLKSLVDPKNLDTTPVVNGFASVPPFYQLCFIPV

[16] = Metabolic stability in rat liver microsomes assessed as intrinsic clearance; type: ADME, Microsome; details: read-out: CLH
[17] = biological target: Potassium voltage-gated channel subfamily KQT member 5 (Homo sapiens) (UniProt Q9NR82); experiment: Agonist activity at human KCNQ5 channel expressed in CHO cells assessed as amplitude change of outward current at 0.1 uM by patch clamp method; type: cell-based; details: filed as agonist; outline: as §2
CHO [18] = experiment: Agonist activity at rat KCNQ3 A278T mutant expressed in CHO cells assessed as shift of half voltage of maximal activation at 0.1 uM by patch clamp method; type: cell-based; details: filed as agonist; outline: as §2
Cytochrome P450 1A2 = Cytochrome P450 1A2 (Homo sapiens, UniProt P05177); experiment: Time dependent inhibition of human liver microsome CYP1A2 preincubated for 0.5 hrs in absence of NADPH followed by substrate addition by LC-MS/MS method; type: ADME, microsomes; outline: as §3
Cytochrome P450 1A2, sequence (P05177 whole entry): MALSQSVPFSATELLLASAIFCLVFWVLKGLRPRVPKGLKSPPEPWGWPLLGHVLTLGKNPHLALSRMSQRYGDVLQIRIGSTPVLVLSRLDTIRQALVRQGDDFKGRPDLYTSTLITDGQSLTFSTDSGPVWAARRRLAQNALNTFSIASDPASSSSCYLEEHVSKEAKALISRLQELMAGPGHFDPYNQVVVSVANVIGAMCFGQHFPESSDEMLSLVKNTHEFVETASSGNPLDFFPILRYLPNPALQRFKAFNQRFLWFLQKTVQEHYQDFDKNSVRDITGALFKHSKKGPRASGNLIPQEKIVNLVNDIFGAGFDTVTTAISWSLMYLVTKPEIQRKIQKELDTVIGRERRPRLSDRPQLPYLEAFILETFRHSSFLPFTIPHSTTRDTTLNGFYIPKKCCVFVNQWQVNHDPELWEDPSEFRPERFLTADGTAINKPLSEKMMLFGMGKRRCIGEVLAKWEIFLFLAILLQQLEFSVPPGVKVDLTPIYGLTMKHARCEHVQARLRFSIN

[19] = Metabolic stability in monkey liver microsomes assessed as intrinsic clearance; type: ADME, Macaca mulatta, Microsome; details: rhesus monkey, read-out: CLH
[20] = AUC(0 to t) in Kunming mouse brain at 5 mg/kg, po measured upto 24 hrs by LC-MS/MS method; type: ADME, organism-based; parameters: dose 5 mg/kg, time < 24 hrs, route po; outline: as §4
CYP1A2 = CYP1A2 (Homo sapiens, UniProt P05177); experiment: Inhibition of human liver microsome CYP1A2 at 0.10 to 50 uM preincubated with NADPH for 0.5 hrs followed by substrate addition by LC-MS/MS method relative to control; type: ADME; details: liver microsomes, dose 0.1-50 µM
CYP1A2, sequence (P05177 whole entry): as above

CCOC(=O)Nc1ccc(NCc2ccc(F)cc2)cc1N [EZOGABINE]
Activity [1]: 62.5%
Activity [2]: 0.09 mV
Activity (CHO [3]): 2.46
Activity [4]: 100%
Activity (CHO [5]): -46.8 mV

C#CCN(Cc1ccc(F)cc1)c1cc(C)c(NC(=O)OC)c(C)c1
Activity [6]: 2.77
half-life [7]: 1.95 h
pIC50 (Cytochrome P450 2D6): < 4.30
half-life [8]: 0.592 h
half-life [9]: 1.72 h
Cmax [10]: 263 ng/mL
Activity [11]: 3.4
Tmax [12]: 0.5 h
Activity [13]: 100%
CLint scaled [14]: 97.2 mL/min/kg
Ratio ED50 (Rattus norvegicus): 18.7
pIC50 (Cytochrome P450 2B6): 5.24
Kp [15]: 1.9
pIC50 (Cytochrome P450 2C9): < 4.30
CLint scaled [16]: 105 mL/min/kg
Activity [17]: 3.14
Activity (CHO [18]): -43.1 mV
pIC50 (Cytochrome P450 1A2): 3.85
CLint scaled [19]: 112 mL/min/kg
AUC(0-t) at 24 h [20]: 716 ng·h/mL
inhibition at 0.5 h, up to 50 µM (CYP1A2): < 25%
